# Active and inactive are the calls of the source. The rule behind the calls is not given here.
# How the values were obtained:
# Vitamin D3 receptor [1] = molecular target: T1, Vitamin D3 receptor (Homo sapiens, UniProt P11473); test: Agonist activity at VDR-LBD (unknown origin) expressed in Escherichia coli assessed as SRC2-3 coactivator peptide recruitment after 30 mins by fluorescence polarization assay
# T1 sequence (P11473 whole entry): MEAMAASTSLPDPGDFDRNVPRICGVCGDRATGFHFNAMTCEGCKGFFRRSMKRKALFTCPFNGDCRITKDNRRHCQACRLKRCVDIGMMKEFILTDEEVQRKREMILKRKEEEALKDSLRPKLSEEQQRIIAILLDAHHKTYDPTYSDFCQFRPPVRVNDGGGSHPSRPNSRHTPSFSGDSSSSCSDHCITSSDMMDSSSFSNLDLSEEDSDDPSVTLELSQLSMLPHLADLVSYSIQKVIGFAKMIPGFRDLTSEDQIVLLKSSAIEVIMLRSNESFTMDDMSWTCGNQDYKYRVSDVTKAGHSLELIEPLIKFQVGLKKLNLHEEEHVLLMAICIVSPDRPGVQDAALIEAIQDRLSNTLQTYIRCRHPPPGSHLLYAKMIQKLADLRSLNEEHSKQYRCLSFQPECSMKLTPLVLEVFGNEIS
# Vitamin D3 receptor [2] = molecular target: T1, Vitamin D3 receptor; test: Antagonist activity against VDR-LBD (unknown origin) expressed in Escherichia coli assessed as inhibition of VDR agonist LG190178-induced SRC2-3 coactivator peptide recruitment after 30 mins by fluorescence polarization assay
# Vitamin D3 receptor [3] = molecular target: T1, Vitamin D3 receptor; test: Agonist activity at VP16 tagged-VDR-LBD (unknown origin) expressed in HEK293T cells assessed as SRC1 coactivator peptide recruitment after 16 hrs by luciferase reporter gene based two hybrid assay; format: cell-based, HEK-293T
# Vitamin D3 receptor [4] = molecular target: T1, Vitamin D3 receptor; test: Antagonist activity against VP16 tagged-VDR-LBD (unknown origin) expressed in HEK293T cells assessed as inhibition of 1,25-dihydroxyvitamin D3-induced SRC1 coactivator peptide recruitment after 16 hrs by luciferase reporter gene based two hybrid assay; format: cell-based, HEK-293T
# [5] = Cytotoxicity against HEK293T cells assessed as reduction in cell viability after 18 hrs by CellTiter-Glo luminescence assay; format: cell-based, HEK-293T; settings: human, read-out: LD50
# [6] = molecular target: T2, Vitamin D3 receptor (Homo sapiens) (UniProt P11473); test: Agonist activity at VP16 tagged-VDR-LBD (unknown origin) expressed in HEK293T cells assessed as SRC1 coactivator peptide recruitment after 16 hrs by luciferase reporter gene based two hybrid assay relative to 1,25-dihydroxyvitamin D3; format: cell-based; settings: HEK-293T
# T2 sequence (whole entry): T1 sequence (P11473 whole entry)
# How it was run: (§1)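 HEK293T cells were lipid-transfected with VP16-VDR-LBD, SRC1-GAL4 and 4×UAS luciferase reporter plasmids for 16 h. Cells were then plated at 15,000/well on matrigel in phenol-red-free DMEM with 2% charcoal-treated FBS. Three experiments in quadruplicate; nonlinear regression.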
# [7] = molecular target: T2, Vitamin D3 receptor (Homo sapiens); test: Agonist activity at VDR-LBD in human DU145 cells assessed as CYP24A1 expression at 7.5 uM after 18 hrs by qRT-PCR method relative to 1alpha,25-dihydroxyvitamin D3; format: cell-based; settings: DU-145
# How it was run: (§2)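 Non-transfected DU145 cells were grown in DMEM with 10% heat-inactivated FBS and plated on matrigel-coated 6-well plates overnight at 37°C. Total RNA was isolated and CYP24A1 fold change was measured by real-time RT-PCR (Ct method). Experiments were run in triplicate; significance by Dunnett ANOVA.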
# Vitamin D3 receptor [8] = molecular target: T1, Vitamin D3 receptor; test: Agonist activity at human VP16 tagged-VDR-LBD after 16 hrs by luciferase reporter gene based transcription assay
# How it was run: as §1, with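 “hVDR-Gal4” for “VP16-VDR-LBD, SRC1-GAL4”, “FBS. Compounds (1:3 serial dilution, max final 150 µM) were added after 4 h and incubated 16 h at 37°C; readout by Bright-Glo luminescence. […]” for “FBS.”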
# [9] = molecular target: T2, Vitamin D3 receptor (Homo sapiens); test: Agonist activity at human VP16 tagged-VDR-LBD after 16 hrs by luciferase reporter gene based transcription assay relative to 1,25-dihydroxyvitamin D3
# How it was run: as §1, with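 “hVDR-Gal4” for “VP16-VDR-LBD, SRC1-GAL4”, “FBS. Compounds (1:3 serial dilution, max final 150 µM) were added after 4 h and incubated 16 h at 37°C; readout by Bright-Glo luminescence. […]” for “FBS.”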
# [10] = molecular target: T2, Vitamin D3 receptor (Homo sapiens); test: Agonist activity at VDR-LBD in human DU145 cells assessed as CYP24A1 expression at 7.5 uM in presence of 20 nM 1alpha,25-dihydroxyvitamin D3 after 18 hrs by qRT-PCR method; format: cell-based; settings: DU-145
# How it was run: as §2, with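 “37°C. […]” for “37°C.”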
Compound,EC50 (Vitamin D3 receptor [1]),IC50 (Vitamin D3 receptor [2]),EC50 (Vitamin D3 receptor [3]),IC50 (Vitamin D3 receptor [4]),CC50 at 18 h [5],Efficacy [6],Activity [7],EC50 (Vitamin D3 receptor [8]),Efficacy [9],Activity [10]
C[C@H](CCC(=O)O)[C@H]1CC[C@H]2[C@@H]3CC[C@@H]4C[C@H](O)CC[C@]4(C)[C@H]3C[C@H](O)[C@]12C [DEOXYCHOLIC ACID],> 150 µM,> 150 µM,> 150 µM,> 50 µM,> 150 µM,–,–,–,–,–
C=C1/C(=C\C=C2/CCC[C@]3(C)[C@@H]([C@H](C)CC(=O)O)CC[C@@H]23)C[C@@H](O)C[C@@H]1O,> 100 µM,2.29 µM,0.87 µM,> 100 µM,> 100 µM,55%,Active,–,–,–
C[C@H](CCC(=O)O)[C@H]1CC[C@H]2[C@@H]3CC[C@@H]4C[C@H](OS(=O)(=O)O)CC[C@]4(C)[C@H]3CC[C@]12C,> 150 µM,23.3 µM,> 150 µM,> 50 µM,> 150 µM,–,–,–,–,–
C[C@H](CCC(=O)O)[C@H]1CC[C@H]2[C@@H]3CC[C@@H]4C[C@H](O)CC[C@]4(C)[C@H]3CC[C@]12C [LITHOCHOLIC ACID],–,–,–,–,55.9 µM,–,–,–,–,–
COC(=O)CC[C@@H](C)[C@H]1CC[C@H]2[C@@H]3CC[C@@H]4C[C@H](O)CC[C@]4(C)[C@H]3CC[C@]12C,> 150 µM,> 150 µM,> 150 µM,15.1 µM,50.4 µM,–,–,–,–,–
C[C@H](CCC(=O)O)[C@H]1CC[C@H]2[C@@H]3C[C@H](O)[C@@H]4C[C@H](O)CC[C@]4(C)[C@H]3CC[C@]12C [HYODEOXYCHOLIC_ACID],> 150 µM,> 150 µM,> 150 µM,> 50 µM,> 150 µM,–,–,–,–,–
C[C@H](CCC(=O)NCCS(=O)(=O)O)[C@H]1CC[C@H]2[C@@H]3CC[C@@H]4C[C@H](O)CC[C@]4(C)[C@H]3CC[C@]12C [TAUROLITHOCHOLIC ACID],> 150 µM,14.5 µM,> 150 µM,> 50 µM,> 150 µM,–,–,–,–,–
C[C@H](CCC(=O)O)[C@H]1CC[C@H]2[C@@H]3CC[C@@H]4C[C@H](O[C@@H]5O[C@H](C(=O)O)[C@@H](O)[C@H](O)[C@H]5O)CC[C@]4(C)[C@H]3CC[C@]12C,> 50 µM,31.5 µM,20.5 µM,> 150 µM,> 150 µM,49%,inactive,12.3 µM,55%,–
C[C@H](CCC(=O)NCC(=O)O)[C@H]1CC[C@H]2[C@@H]3CC[C@@H]4C[C@H](O)CC[C@]4(C)[C@H]3CC[C@]12C [LITHOGLYCOCHOLATE],> 150 µM,40.1 µM,> 150 µM,> 50 µM,> 150 µM,–,–,–,–,–
C[C@H](CCC(=O)O[C@@H]1O[C@H](C(=O)O)[C@@H](O)[C@H](O)[C@H]1O)[C@H]1CC[C@H]2[C@@H]3CC[C@@H]4C[C@H](O)CC[C@]4(C)[C@H]3CC[C@]12C,> 150 µM,2.86 µM,6.52 µM,> 150 µM,> 150 µM,29%,Active,21.3 µM,70%,Active
CC(=O)O[C@@H]1CC[C@@]2(C)[C@H](CC[C@@H]3[C@@H]2CC[C@]2(C)[C@@H]([C@H](C)CCC(=O)O)CC[C@@H]32)C1,> 150 µM,11 µM,1.49 µM,> 50 µM,> 50 µM,–,–,–,–,–
C[C@H](CCC(=O)O)[C@H]1CC[C@H]2[C@@H]3[C@H](O)C[C@@H]4C[C@H](O)CC[C@]4(C)[C@H]3CC[C@]12C [CHENODIOL],> 150 µM,> 150 µM,> 150 µM,> 50 µM,> 150 µM,–,–,–,–,–
C[C@H](CCC(=O)O)[C@H]1CC[C@H]2[C@@H]3[C@@H](O)C[C@@H]4C[C@H](O)CC[C@]4(C)[C@H]3CC[C@]12C [URSODIOL],> 150 µM,> 150 µM,> 150 µM,> 50 µM,> 150 µM,–,–,–,–,–

# Reference: ChEMBL document CHEMBL3763103, “Synthesis and evaluation of vitamin D receptor-mediated activities of cholesterol and vitamin D metabolites” (Eur J Med Chem, 2016)
